Experimental data: ChEMBL document CHEMBL5329156, “Discovery and development of novel substituted monohydrazides as potent antifungal agents” (RSC Med Chem, 2023)
In brackets after ≈: the same amount, converted by molar mass.

Assays:
Format in all cases: functional
Pichia kudriavzevii = test: Antifungal activity against Pichia kudriavzevii ATCC 6258 assessed as fungal growth inhibition by double dilution method
In short: (§1)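 Broth microdilution after CLSI M27-A3/M38-A2 with minor changes. Single colony grown overnight in YPD at 35 °C, 200 rpm. Compound final range 0.06-31.3 µg/mL; incubated 48 h at 35 °C.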

[Candida] auris [1] = Antifungal activity against Candida auris AR Bank # 0384 assessed as fungal growth inhibition by double dilution method; conditions: Candidozyma auris; in short: as §1
Candida albicans [2] = test: Antifungal activity against itraconazole/fluconazole susceptible Candida albicans ATCC MYA-2310 assessed as fungal growth inhibition by double dilution method
In short: (§2)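 Broth microdilution after CLSI M27-A3/M38-A2 with minor modifications. A single colony was grown overnight in YPD at 35 °C with shaking at 200 rpm. Cells were mixed 1:1 with compound (final 0.06-31.3 µg/mL, from DMSO stocks) and incubated 48 h at 35 °C.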

Aspergillus flavus = test: Antifungal activity against Aspergillus flavus ATCC MYA-3631 assessed as fungal growth inhibition by double dilution method
Aspergillus fumigatus [3] = test: Antifungal activity against Aspergillus fumigatus NRRL 6113 assessed as fungal growth inhibition by double dilution method
Candida albicans [4] = test: Antifungal activity against Candida albicans ATCC 10231 assessed as fungal growth inhibition by double dilution method; in short: as §1
Cryptococcus neoformans = test: Antifungal activity against Cryptococcus neoformans ATCC MYA-895 assessed as fungal growth inhibition by double dilution method; in short: as §1
[Candida] auris [5] = Antifungal activity against Candida auris AR Bank # 0390 assessed as fungal growth inhibition by double dilution method; conditions: Candidozyma auris; in short: as §1
Candida albicans [6] = test: Antifungal activity against itraconazole/fluconazole resistant Candida albicans ATCC MYA-1237 assessed as fungal growth inhibition by double dilution method; in short: as §2
Candida albicans [7] = test: Antifungal activity against itraconazole/fluconazole susceptible Candida albicans ATCC MYA-2876 assessed as fungal growth inhibition by double dilution method; in short: as §2
Aspergillus nidulans = test: Antifungal activity against Aspergillus nidulans ATCC 38163 assessed as fungal growth inhibition by double dilution method
Nakaseomyces glabratus [8] = test: Antifungal activity against Candida glabrata ATCC 22019 assessed as fungal growth inhibition by double dilution method; in short: as §1
Aspergillus fumigatus [9] = test: Antifungal activity against Aspergillus fumigatus NRRL 5109 assessed as fungal growth inhibition by double dilution method
Candida albicans [10] = test: Antifungal activity against itraconazole/fluconazole resistant Candida albicans ATCC 90819 assessed as fungal growth inhibition by double dilution method; in short: as §2
Nakaseomyces glabratus [11] = test: Antifungal activity against Candida glabrata ATCC 2001 assessed as fungal growth inhibition by double dilution method; in short: as §1
Candida albicans [12] = test: Antifungal activity against Candida albicans ATCC 64124 assessed as fungal growth inhibition by double dilution method; in short: as §2
Candida albicans [13] = test: Antifungal activity against itraconazole/fluconazole resistant Candida albicans ATCC MYA-1003 assessed as fungal growth inhibition by double dilution method; in short: as §2
Aspergillus fumigatus [14] = test: Antifungal activity against Aspergillus fumigatus NRRL 163 assessed as fungal growth inhibition by double dilution method
Aspergillus terreus = test: Antifungal activity against Aspergillus terreus ATCC MYA-3633 assessed as fungal growth inhibition by double dilution method

SMILES	MIC (Pichia kudriavzevii) [µg/mL]	MIC ([Candida] auris [1]) [µg/mL]	MIC (Candida albicans [2]) [µg/mL]	MIC (Aspergillus flavus) [µg/mL]	MIC (Aspergillus fumigatus [3]) [µg/mL]	MIC (Candida albicans [4]) [µg/mL]	MIC (Cryptococcus neoformans) [µg/mL]	MIC ([Candida] auris [5]) [µg/mL]	MIC (Candida albicans [6]) [µg/mL]	MIC (Candida albicans [7]) [µg/mL]	MIC (Aspergillus nidulans) [µg/mL]	MIC (Nakaseomyces glabratus [8]) [µg/mL]	MIC (Aspergillus fumigatus [9]) [µg/mL]	MIC (Candida albicans [10]) [µg/mL]	MIC (Nakaseomyces glabratus [11]) [µg/mL]	MIC (Candida albicans [12]) [µg/mL]	MIC (Candida albicans [13]) [µg/mL]	MIC (Aspergillus fumigatus [14]) [µg/mL]	MIC (Aspergillus terreus) [µg/mL]
COc1cccc(NNC(=O)c2cccc(F)n2)c1	0.24 (≈ 0.919 µM)	1.95 (≈ 7.46 µM)	1.95 (≈ 7.46 µM)	> 31.3	> 31.3	0.98 (≈ 3.75 µM)	0.49 (≈ 1.88 µM)	0.98 (≈ 3.75 µM)	1.95 (≈ 7.46 µM)	0.49 (≈ 1.88 µM)	1.95 (≈ 7.46 µM)	3.9 (≈ 14.9 µM)	7.8 (≈ 29.9 µM)	3.9 (≈ 14.9 µM)	15.6 (≈ 59.7 µM)	0.98 (≈ 3.75 µM)	0.98 (≈ 3.75 µM)	15.6 (≈ 59.7 µM)	3.9 (≈ 14.9 µM)
COc1ccc(NNC(=O)c2ncc(F)cc2F)cc1	0.98 (≈ 3.51 µM)	3.9 (≈ 14 µM)	1.95 (≈ 6.98 µM)	> 31.3	31.3 (≈ 112 µM)	1.95 (≈ 6.98 µM)	1.95 (≈ 6.98 µM)	0.98 (≈ 3.51 µM)	0.98 (≈ 3.51 µM)	1.95 (≈ 6.98 µM)	1.95 (≈ 6.98 µM)	7.8 (≈ 27.9 µM)	31.3 (≈ 112 µM)	1.95 (≈ 6.98 µM)	7.8 (≈ 27.9 µM)	1.95 (≈ 6.98 µM)	0.98 (≈ 3.51 µM)	31.3 (≈ 112 µM)	31.3 (≈ 112 µM)
COc1ccc(NNC(=O)c2ccc(F)cn2)cc1	0.24 (≈ 0.919 µM)	3.9 (≈ 14.9 µM)	0.98 (≈ 3.75 µM)	> 31.3	> 31.3	0.24 (≈ 0.919 µM)	≤ 0.06	0.49 (≈ 1.88 µM)	0.49 (≈ 1.88 µM)	0.98 (≈ 3.75 µM)	1.95 (≈ 7.46 µM)	3.9 (≈ 14.9 µM)	> 31.3	0.98 (≈ 3.75 µM)	1.95 (≈ 7.46 µM)	0.98 (≈ 3.75 µM)	0.49 (≈ 1.88 µM)	> 31.3	31.3 (≈ 120 µM)
COc1cccc(NNC(=O)c2ccc(F)cn2)c1	0.24 (≈ 0.919 µM)	1.95 (≈ 7.46 µM)	1.95 (≈ 7.46 µM)	> 31.3	> 31.3	0.24 (≈ 0.919 µM)	0.24 (≈ 0.919 µM)	0.98 (≈ 3.75 µM)	1.95 (≈ 7.46 µM)	0.49 (≈ 1.88 µM)	1.95 (≈ 7.46 µM)	3.9 (≈ 14.9 µM)	> 31.3	3.9 (≈ 14.9 µM)	15.6 (≈ 59.7 µM)	0.98 (≈ 3.75 µM)	0.98 (≈ 3.75 µM)	> 31.3	3.9 (≈ 14.9 µM)
O=C(NNc1ccc(F)cc1)c1nc(F)ccc1F	0.24 (≈ 0.898 µM)	1.95 (≈ 7.3 µM)	0.98 (≈ 3.67 µM)	7.8 (≈ 29.2 µM)	> 31.3	0.24 (≈ 0.898 µM)	0.49 (≈ 1.83 µM)	0.98 (≈ 3.67 µM)	0.98 (≈ 3.67 µM)	0.98 (≈ 3.67 µM)	0.49 (≈ 1.83 µM)	7.8 (≈ 29.2 µM)	15.6 (≈ 58.4 µM)	0.98 (≈ 3.67 µM)	15.6 (≈ 58.4 µM)	0.98 (≈ 3.67 µM)	0.49 (≈ 1.83 µM)	31.3 (≈ 117 µM)	1.95 (≈ 7.3 µM)
COc1cccc(NNC(=O)c2cccc(Br)n2)c1	0.24 (≈ 0.745 µM)	0.98 (≈ 3.04 µM)	7.8 (≈ 24.2 µM)	> 31.3	> 31.3	1.95 (≈ 6.05 µM)	0.98 (≈ 3.04 µM)	1.95 (≈ 6.05 µM)	0.98 (≈ 3.04 µM)	0.49 (≈ 1.52 µM)	3.9 (≈ 12.1 µM)	0.98 (≈ 3.04 µM)	31.3 (≈ 97.2 µM)	1.95 (≈ 6.05 µM)	7.8 (≈ 24.2 µM)	3.9 (≈ 12.1 µM)	3.9 (≈ 12.1 µM)	> 31.3	1.95 (≈ 6.05 µM)
O=C(NNc1cccc(F)c1)c1ccc(Br)cn1	0.24 (≈ 0.774 µM)	1.95 (≈ 6.29 µM)	3.9 (≈ 12.6 µM)	15.6 (≈ 50.3 µM)	> 31.3	0.49 (≈ 1.58 µM)	0.06 (≈ 0.193 µM)	1.95 (≈ 6.29 µM)	3.9 (≈ 12.6 µM)	1.95 (≈ 6.29 µM)	1.95 (≈ 6.29 µM)	7.8 (≈ 25.2 µM)	> 31.3	3.9 (≈ 12.6 µM)	> 31.3	0.49 (≈ 1.58 µM)	0.98 (≈ 3.16 µM)	> 31.3	0.98 (≈ 3.16 µM)
